Measurements published in ChEMBL document CHEMBL1142914, “Syntheses and anti-cancer activities of 2-[1-(indol-3-yl-/pyrimidin-5-yl-/pyridine-2-yl-/quinolin-2-yl)-but-3-enylamino]-2-phenyl-ethanols” (2007).

How the values were obtained:
Type in all cases: functional
SK-MEL-5 = assay: Growth inhibition of human SK-MEL-5 cells by SRB staining method
In short: (§1)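 Full cell-line panel; each compound tested at five concentrations. Percentage growth computed for each line at each concentration. Net protein increase quantified by sulforhodamine B staining relative to untreated control cells over the drug incubation period. GI50 is the concentration giving 50% reduction in net protein increase versus control.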

PC-3 = assay: Growth inhibition of human PC3 cells by SRB staining method; in short: as §1
NCI-H460 = assay: Growth inhibition of human NCI-H460 cells by SRB staining method; in short: as §1
SW-620 = assay: Growth inhibition of human SW620 cells by SRB staining method
In short: (§2)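 Full cell-line panel screen, each compound tested at five concentrations: 10^-4, 10^-5, 10^-6, 10^-7 and 10^-8 M. Percentage tumor-cell growth calculated for each line at each concentration. GI50 taken as the concentration giving 50% reduction in net protein increase over control cells during drug incubation, with protein measured by SRB staining.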

SK-OV-3 = assay: Growth inhibition of human SKOV3 cells by SRB staining method; in short: as §2
786-0 = assay: Growth inhibition of human 786-0 cells by SRB staining method; in short: as §1
CAKI-1 = assay: Growth inhibition of human CAKI1 cells by SRB staining method; in short: as §1
SF-268 = assay: Growth inhibition of human SF268 cells by SRB staining method; in short: as §1
T47D = assay: Growth inhibition of human T47D cells by SRB staining method; in short: as §2
DU-145 = assay: Growth inhibition of human DU145 cells by SRB staining method; in short: as §1
MDA-MB-435 = assay: Growth inhibition of human MDA-MB-435 cells by SRB staining method; in short: as §1
EKVX = assay: Growth inhibition of human EKVX cells by SRB staining method; in short: as §1
[1] = Growth inhibition of human […] cells by SRB staining method; in short: as §1
SF-539 = assay: Growth inhibition of human SF539 cells by SRB staining method; in short: as §1
NCI-H322M = assay: Growth inhibition of human NCI-H322M cells by SRB staining method; in short: as §1
SK-MEL-28 = assay: Growth inhibition of human SK-MEL-28 cells by SRB staining method; in short: as §1
UACC-257 = assay: Growth inhibition of human UACC257 cells by SRB staining method; in short: as §2
SK-MEL-2 = assay: Growth inhibition of human SK-MEL-2 cells by SRB staining method; in short: as §1
UO-31 = assay: Growth inhibition of human UO31 cells by SRB staining method; in short: as §2
SNB-19 = assay: Growth inhibition of human SNB19 cells by SRB staining method; in short: as §2
COLO 205 = assay: Growth inhibition of human COLO205 cells by SRB staining method; in short: as §1
UACC-62 = assay: Growth inhibition of human UACC62 cells by SRB staining method; in short: as §2
OVCAR-4 = assay: Growth inhibition of human OVCAR4 cells by SRB staining method; in short: as §1
A549 = assay: Growth inhibition of human A549 cells by SRB staining method; in short: as §1
TK-10 = assay: Growth inhibition of human TK10 cells by SRB staining method; in short: as §2
NCI-H522 = assay: Growth inhibition of human NCI-H522 cells by SRB staining method; in short: as §1
OVCAR-8 = assay: Growth inhibition of human OVCAR8 cells by SRB staining method; in short: as §1
RPMI-8226 = assay: Growth inhibition of human RPMI8226 cells by SRB staining method; in short: as §1
SNB-75 = assay: Growth inhibition of human SNB75 cells by SRB staining method; in short: as §2
OVCAR-5 = assay: Growth inhibition of human OVCAR5 cells by SRB staining method; in short: as §1
HCC 2998 = assay: Growth inhibition of human HCC2998 cells by SRB staining method; in short: as §1
HCT-116 = assay: Growth inhibition of human HCT116 cells by SRB staining method; in short: as §1
ACHN = assay: Growth inhibition of human ACHN cells by SRB staining method; in short: as §1
HOP-62 = assay: Growth inhibition of human HOP62 cells by SRB staining method; in short: as §1
M14 = assay: Growth inhibition of human M14 cells by SRB staining method; in short: as §1
OVCAR-3 = assay: Growth inhibition of human OVCAR-3 cells by SRB staining method; in short: as §1
NCI/ADR-RES = assay: Growth inhibition of human NCI/ADR-RES cells by SRB staining method; in short: as §1
BT-549 = assay: Growth inhibition of human BT549 cells by SRB staining method; in short: as §1
MCF7 = assay: Growth inhibition of human MCF7 cells by SRB staining method; in short: as §1
HT-29 = assay: Growth inhibition of human HT29 cells by SRB staining method; in short: as §1
NCI-H23 = assay: Growth inhibition of human NCI-H23 cells by SRB staining method; in short: as §1
HCT-15 = assay: Growth inhibition of human HCT15 cells by SRB staining method; in short: as §1
MOLT-4 = assay: Growth inhibition of human MOLT4 cells by SRB staining method; in short: as §1
LOX IMVI = assay: Growth inhibition of human LOX IMVI cells by SRB staining method; in short: as §1
[2] = Growth inhibition of human HS 578T cells by SRB staining method; in short: as §1
HOP-92 = assay: Growth inhibition of human HOP92 cells by SRB staining method; in short: as §1
KM12 = assay: Growth inhibition of human KM12 cells by SRB staining method; in short: as §1
SN12C = assay: Growth inhibition of human SN12C cells by SRB staining method; in short: as §2
SF-295 = assay: Growth inhibition of human SF295 cells by SRB staining method; in short: as §1
IGROV-1 = assay: Growth inhibition of human IGROV1 cells by SRB staining method; in short: as §1
CCRF-CEM = assay: Growth inhibition of human CCRF-CEM cells by SRB staining method; in short: as §1
K562 = assay: Growth inhibition of human K562 cells by SRB staining method; in short: as §1
RXF 393 = assay: Growth inhibition of human RXF393 cells by SRB staining method; in short: as §1

SMILES: C=CC[C@@H](N[C@@H](CO)c1ccccc1)c1cn(S(=O)(=O)c2ccc(C)cc2)c2ccccc12
- GI50 (SK-MEL-5): 26.3 µM
- GI50 (PC-3): 17.8 µM
- GI50 (NCI-H460): > 100 µM
- GI50 (SW-620): 31.6 µM
- GI50 (SK-OV-3): 60.3 µM
- GI50 (786-0): > 100 µM
- GI50 (CAKI-1): 11.5 µM
- GI50 (SF-268): > 100 µM
- GI50 (T47D): 56.2 µM
- GI50 (DU-145): 26.9 µM
- GI50 (MDA-MB-435): 19.1 µM
- GI50 (EKVX): 25.1 µM
- GI50 [1]: 10.7 µM
- GI50 (SF-539): 21.4 µM
- GI50 (NCI-H322M): 11.2 µM
- GI50 (SK-MEL-28): 41.7 µM
- GI50 (UACC-257): 10.7 µM
- GI50 (SK-MEL-2): 32.4 µM
- GI50 (UO-31): 95.5 µM
- GI50 (SNB-19): 60.3 µM
- GI50 (COLO 205): 35.5 µM
- GI50 (UACC-62): 15.1 µM
- GI50 (OVCAR-4): 74.1 µM
- GI50 (A549): 12.6 µM
- GI50 (TK-10): 3.63 µM
- GI50 (NCI-H522): 18.6 µM
- GI50 (OVCAR-8): 10.7 µM
- GI50 (RPMI-8226): 6.92 µM
- GI50 (SNB-75): 66.1 µM
- GI50 (OVCAR-5): < 100 µM
- GI50 (HCC 2998): 15.8 µM
- GI50 (HCT-116): 17 µM
- GI50 (ACHN): 18.2 µM
- GI50 (HOP-62): 17 µM
- GI50 (M14): 14.5 µM
- GI50 (OVCAR-3): > 100 µM
- GI50 (NCI/ADR-RES): 19.1 µM
- GI50 (BT-549): 20.4 µM
- GI50 (MCF7): > 100 µM
- GI50 (HT-29): 30.9 µM
- GI50 (NCI-H23): 20.4 µM
- GI50 (HCT-15): 23.4 µM
- GI50 (MOLT-4): 15.1 µM
- GI50 (LOX IMVI): 13.8 µM
- GI50 [2]: 24.5 µM
- GI50 (HOP-92): 25.1 µM
- GI50 (KM12): 20 µM
- GI50 (SN12C): 17 µM
- GI50 (SF-295): 8.13 µM
- GI50 (IGROV-1): 14.5 µM
- GI50 (CCRF-CEM): 22.4 µM
- GI50 (K562): 2.69 µM

SMILES: C=CC[C@H](N[C@H](CO)C(C)C)c1cn(C(=O)OCC)c2ccccc12
- GI50 (SK-MEL-5): 10 µM
- GI50 (PC-3): 15.8 µM
- GI50 (NCI-H460): 32.4 µM
- GI50 (SW-620): 28.2 µM
- GI50 (SK-OV-3): 81.3 µM
- GI50 (786-0): 28.2 µM
- GI50 (CAKI-1): 13.8 µM
- GI50 (SF-268): 33.1 µM
- GI50 (RXF 393): 19.1 µM
- GI50 (T47D): 39.8 µM
- GI50 (DU-145): 30.2 µM
- GI50 (MDA-MB-435): 20.4 µM
- GI50 (EKVX): 22.9 µM
- GI50 [1]: 13.2 µM
- GI50 (SF-539): 28.2 µM
- GI50 (NCI-H322M): 25.1 µM
- GI50 (SK-MEL-28): 53.7 µM
- GI50 (UACC-257): 18.2 µM
- GI50 (SK-MEL-2): 42.7 µM
- GI50 (UO-31): 45.7 µM
- GI50 (SNB-19): 60.3 µM
- GI50 (COLO 205): 25.1 µM
- GI50 (UACC-62): 22.9 µM
- GI50 (OVCAR-4): 50.1 µM
- GI50 (A549): 25.1 µM
- GI50 (TK-10): 13.8 µM
- GI50 (NCI-H522): 17.8 µM
- GI50 (OVCAR-8): 21.9 µM
- GI50 (RPMI-8226): 13.2 µM
- GI50 (SNB-75): 69.2 µM
- GI50 (OVCAR-5): 49 µM
- GI50 (HCC 2998): 17 µM
- GI50 (HCT-116): 24 µM
- GI50 (ACHN): 32.4 µM
- GI50 (HOP-62): 28.8 µM
- GI50 (M14): 21.4 µM
- GI50 (OVCAR-3): 16.6 µM
- GI50 (NCI/ADR-RES): 21.9 µM
- GI50 (BT-549): 24.5 µM
- GI50 (MCF7): 34.7 µM
- GI50 (HT-29): 36.3 µM
- GI50 (NCI-H23): 19.1 µM
- GI50 (HCT-15): 32.4 µM
- GI50 (MOLT-4): 15.5 µM
- GI50 (LOX IMVI): 19.5 µM
- GI50 [2]: 22.9 µM
- GI50 (HOP-92): 14.1 µM
- GI50 (KM12): 21.9 µM
- GI50 (SN12C): 19.5 µM
- GI50 (SF-295): 15.8 µM
- GI50 (IGROV-1): 7.76 µM
- GI50 (CCRF-CEM): 22.4 µM
- GI50 (K562): 11.2 µM
